For seven molecules, Ratio and Activity results are on record in ChEMBL document CHEMBL4330187, “Synthesis of 5-Thio-α-GalCer Analogues with Fluorinated Acyl Chain on Lipid Residue and Their Biological Evaluation” (2019).

Activity calls are given as the source filed them. The rule behind the calls is not given here.

Assay [1] concerns Mus musculus. In words: Immunomodulatory activity in C57BL/6 mouse assessed as serum IFNgamma/IL-4 maximum productivity ratio at 100 ug/kg, ip by ELISA. The assay is classed as functional. A digest of the protocol: (§1)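 Glycolipid given once i.p. to B6 mice at 100 μg/kg in 0.1 mL vehicle. Serum IL-4 and IFN-γ followed over time after injection, three mice per group, each serum sampled individually. IFN-γ/IL-4 selectivity expressed two ways: ratio of areas under the time–concentration curves, and ratio of peak (maximum) production.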
In general terms: In an ELISA, binding on a coated surface is turned into a signal by an enzyme label.

Assay [2] has as its system Mus musculus. As to the kind of experiment: Immunomodulatory activity in C57BL/6 mouse assessed as serum IFNgamma/IL-4 AUC ratio at 100 ug/kg, ip by ELISA. The assay is classed as functional. A digest of the protocol:
as §1

Assay [3] relates to Mus musculus. In words: Immunomodulatory activity in C57BL/6 mouse assessed as increase in IL-4 secretion in serum at 100 ug/kg, ip after 3 hrs by ELISA. The assay is classed as functional, organism-based. The procedure, abridged:
as §1

Assay [4] relates to Mus musculus. In words: Immunomodulatory activity in C57BL/6 mouse assessed as increase in IFN-gamma secretion in serum at 100 ug/kg, ip by ELISA. The assay is classed as functional, organism-based. The procedure, abridged: as §1
Assay [5] relates to Mus musculus. In words: Immunomodulatory activity in C57BL/6 mouse assessed as increase in IL-4 secretion in serum at 100 ug/kg, ip by ELISA. The format is functional, organism-based. The procedure, abridged:
as §1

On to `CCCCCCCCCCCCCC[C@@H](O)[C@@H](O)[C@H](CO[C@H]1S[C@H](CO)[C@H](O)[C@H](O)[C@H]1O)NC(=O)C(F)(F)C(F)(F)C(F)(F)C(F)(F)C(F)(F)C(F)(F)C(F)(F)C(F)(F)C(F)(F)C(F)(F)C(F)(F)C(F)(F)C(F)(F)F`, for which the results for the Ratio in the assay on Mus musculus [1] and with Mus musculus [2] were 0.59 and 0.58, respectively.
For `CCCCCCCCCCCCCC[C@@H](O)[C@@H](O)[C@H](CO[C@H]1O[C@H](CO)[C@H](O)[C@H](O)[C@H]1O)NC(=O)C(F)(F)C(F)(F)C(F)(F)C(F)(F)C(F)(F)C(F)(F)C(F)(F)F` the same measures were 3.4 and 5.8.
Consider `CCCCCCCCCCCCCC[C@@H](O)[C@@H](O)[C@H](CO[C@H]1S[C@H](CO)[C@H](O)[C@H](O)[C@H]1O)NC(=O)C(F)(F)C(F)(F)C(F)(F)C(F)(F)C(F)(F)C(F)(F)C(F)(F)F`, for which the Ratio with Mus musculus [1] came to 9; with Mus musculus [2], 26.7.
Consider `CCCCCCCCCCCCCCCCCCCCCCCCCC(=O)N[C@@H](CO[C@H]1O[C@H](CO)[C@H](O)[C@H](O)[C@H]1O)[C@H](O)[C@H](O)CCCCCCCCCCCCCC` [RGI-7000], for which the outcome in the assay on Mus musculus [3] and in the assay with Mus musculus [4] was Active. Besides, the Ratio is recorded as 2.8 in the assay on Mus musculus [1] and 12.1 with Mus musculus [2].
Take `CCCCCCCCCCCCCC[C@@H](O)[C@@H](O)[C@H](CO[C@H]1S[C@H](CO)[C@H](O)[C@H](O)[C@H]1O)NC(=O)CCCCCCC(F)(F)F`: the outcome in the assay with Mus musculus [4] and in the assay with Mus musculus [5] was inactive.
Take `CCCCCCCCCCCCCC[C@@H](O)[C@@H](O)[C@H](CO[C@H]1O[C@H](CO)[C@H](O)[C@H](O)[C@H]1O)NC(=O)C(F)(F)C(F)(F)C(F)(F)C(F)(F)C(F)(F)C(F)(F)C(F)(F)C(F)(F)C(F)(F)C(F)(F)C(F)(F)C(F)(F)C(F)(F)F`: the outcome in the assay on Mus musculus [4] and in the assay on Mus musculus [5] was inactive.
In the case of `CCCCCCCCCCCCCC[C@@H](O)[C@@H](O)[C@H](CO[C@H]1O[C@H](CO)[C@H](O)[C@H](O)[C@H]1O)NC(=O)CCCCCCC(F)(F)F`, the result in the assay with Mus musculus [4] and in the assay with Mus musculus [5] was inactive.
